A short description of assay [1]: Her2 expression decrease, cell viability multiplex – SKBR3 breast tumor cells, AlphaScreen, ATP viability, primary screen (AID 461;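 active = Her2 level under about 52% in both replicate screens, with viability over 70% of control, limit read from the data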;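 as to Her2 level: lower value means less Her2 protein in the cells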;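 as to viability: percent of carrier control wells set as 100% viability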). The settings on record: SKBR3 Her2 protein level, 18-24 h, measured here: SKBR3 viability, ATP luminescence, at 10 µM. (In general: Alpha assays give light when donor and acceptor beads are brought close together.)
Assay [2] concerns the target Receptor tyrosine-protein kinase erbB-2 (Homo sapiens) (UniProt P04626). The description is as above. The settings on record: 18-24 h, at 10 µM, stronger effect = lower value.
Assay [3] in a line: reduced viability of SK-BR-3 breast cancer cells – cell-based, 24 h, human, pilot screen (AID 572;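 active = viability at or below 10% of carrier control in both of two separate runs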;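 also: compound exposure lasted between 18 and 24 h rather than exactly 24 h; 100% = carrier-treated control wells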). The settings on record: SK-BR-3 viability, CellTiter-Glo luminescence, at 10 µM, stronger effect = lower value. Background: ATP-based viability assays read luminescence as a measure of living cells.
The nature of assay [4]: HUVEC growth inhibition – cell-based, human, primary screen (AID 575).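 Also: 100% = median of untreated cell wells with 0.1% DMSO on each plate.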 The settings on record: HUVEC proliferation, CellTiter-Glo luminescence, 72 h; at 10 µM; stronger effect = lower value. Summed up: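 Assay system: Primary human umbilical vein endothelial cells | Quantity: 1250 cells per well | Medium: Supplemented EBM, 2% fetal bovine serum | Detection: CellTiter-Glo luminescence measuring cellular ATP | Read-out: % viability vs DMSO wells | Plate: Collagen-coated 384-well format | Times: 72 h exposure, 37 °C, 5% CO2, 30 min RT equilibration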

A short description of assay [5]: H69AR cell proliferation blockers – human, duplicate replicates, primary screen (AID 580;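 active = viability at or under a set limit in both replicates, limit being median viability minus 3 SD, cut at about 48% in these data, passing the limit was not always enough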;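 also: 100% = mean luminescence of untreated wells and 0% = no signal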). The settings on record: H69AR lung tumor cells viability, ATP luminescence, 72 h; at 10 µM; stronger effect = lower value.
Assay [6] is described as follows: MRP1 drug-resistance reversers in H69AR cells – cell-based, doxorubicin co-treatment, pilot screen (AID 601;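 active = viability loss from added drug above about 55%, and viability with drug at most 40%, in both replicates, limit read from the data, passing the limit was not always enough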). The settings on record: CellTiter-Glo, 72 h, at 10 µM; for differential viability (reversal): stronger effect = higher value.
Assay [7] can be described thus: yeast transport mutant growth inhibition pilot in 384-well plates, post-Golgi transport modulator project (AID 636; in the data active = inhibition above about 31%). The settings on record: absorbance 615 nm, about 18 h, stronger effect = higher value.
Assay [8] is described as follows: growth suppression of yeast trafficking mutant, preliminary HTS, modulators of trafficking downstream of Golgi apparatus project, 1536-format plate, OD 615 nm (AID 637; in the data active = inhibition above about 30%). The settings on record: yeast transport mutant growth, absorbance 615 nm, 18 h; stronger effect = higher value.
[9] abbreviates: H69AR cells + 2 uM doxorubicin, measured here: viability with 2 uM doxorubicin, stronger effect = lower value.
Setting [10] is: H69AR cells, compound alone cytotoxicity.

Each structure is given as a SMILES string. Calls of active or inactive are those of the source.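 The calls were made as follows, unless noted: active = viability at or below 30% in both replicate assays; inconclusive = viability at or below 30% in just one of the two assays; inactive = the rest.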

Sequence of Receptor tyrosine-protein kinase erbB-2 (Homo sapiens) (P04626 whole entry, looked up): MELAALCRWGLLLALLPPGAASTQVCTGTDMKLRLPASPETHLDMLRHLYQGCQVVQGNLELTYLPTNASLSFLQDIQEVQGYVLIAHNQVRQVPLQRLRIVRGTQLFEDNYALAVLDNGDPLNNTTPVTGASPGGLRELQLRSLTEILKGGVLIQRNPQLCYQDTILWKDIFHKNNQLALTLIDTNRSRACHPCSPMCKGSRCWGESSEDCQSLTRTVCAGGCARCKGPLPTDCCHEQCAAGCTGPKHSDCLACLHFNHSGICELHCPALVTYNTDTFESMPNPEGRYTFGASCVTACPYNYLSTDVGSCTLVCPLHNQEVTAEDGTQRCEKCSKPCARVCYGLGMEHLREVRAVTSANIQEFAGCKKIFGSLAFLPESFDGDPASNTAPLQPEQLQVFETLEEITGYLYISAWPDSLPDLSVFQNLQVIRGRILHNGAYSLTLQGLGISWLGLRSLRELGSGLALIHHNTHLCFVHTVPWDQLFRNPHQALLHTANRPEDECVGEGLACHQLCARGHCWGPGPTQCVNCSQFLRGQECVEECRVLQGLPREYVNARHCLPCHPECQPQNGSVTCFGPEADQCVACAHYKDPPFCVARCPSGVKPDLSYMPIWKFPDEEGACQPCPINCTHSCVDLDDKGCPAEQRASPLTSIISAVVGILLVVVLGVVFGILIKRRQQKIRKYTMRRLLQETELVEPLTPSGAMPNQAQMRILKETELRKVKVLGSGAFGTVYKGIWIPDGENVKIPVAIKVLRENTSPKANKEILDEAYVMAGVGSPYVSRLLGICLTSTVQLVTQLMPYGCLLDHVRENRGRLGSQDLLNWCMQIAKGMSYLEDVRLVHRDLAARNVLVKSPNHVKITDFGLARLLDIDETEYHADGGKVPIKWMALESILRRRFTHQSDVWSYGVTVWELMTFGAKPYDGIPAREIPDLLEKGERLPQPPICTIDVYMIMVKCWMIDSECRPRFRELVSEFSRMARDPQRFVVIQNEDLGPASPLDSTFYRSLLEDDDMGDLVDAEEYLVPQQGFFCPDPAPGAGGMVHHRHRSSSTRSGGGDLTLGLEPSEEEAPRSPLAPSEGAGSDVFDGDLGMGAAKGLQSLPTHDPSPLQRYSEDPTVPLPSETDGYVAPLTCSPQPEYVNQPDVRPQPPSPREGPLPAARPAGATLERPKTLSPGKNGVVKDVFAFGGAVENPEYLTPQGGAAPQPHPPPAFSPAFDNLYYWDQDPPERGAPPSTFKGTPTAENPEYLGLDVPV

What is called viability is a read-out of living cells in per cent, often relative to untreated cells. One may read the inhibition as the drop in the measured response relative to a control, in per cent. For `O=C1CCC(=O)N1OCCCCOc1ccccc1`, the viability in assay [1] was 123%; in assay [3], 123% (inactive); in assay [4] it was 107% (inactive); in assay [5] it was 96.2% (inactive); in assay [6] (setting [9]), 91%; in assay [6] (setting [10]) it was 96.2%. Moreover, in assay [2], the Her2 level was 93% (inactive). The differential viability (reversal) in assay [6] (H69AR cells + 2 uM doxorubicin) was 5.21% (inactive). In addition, the inhibition was -3.55% (inactive) in assay [7] and 0.48% (inactive) in assay [8].
`CN=C1CC(C)(C)CC(=O)/C1=C(/O)CCC(=O)NC`: the viability in assay [1] was 104%; in assay [3], 104% (inactive); in assay [4], 95.5% (inactive); in assay [5], 102% (inactive); in assay [6] (setting [9]), 92.1%; in assay [6] (setting [10]) it was 102%. The Her2 level in assay [2] was 84% (inactive). For the same compound, the differential viability (reversal) in assay [6] (H69AR cells + 2 uM doxorubicin) is 10.2% (inactive). Also, the inhibition in assay [7] is -2.63% (inactive); in assay [8] it was -3.97% (inactive).
Take `CCc1nnc(NC(=O)c2ccc(COc3ccc(C)cc3)o2)s1`: the viability in assay [1] is 104%; in assay [3], 104% (inactive); in assay [4] it was 99.5% (inactive); in assay [5], 106% (inactive); in assay [6] (setting [9]), 111%; in assay [6] (setting [10]) it was 106%. Further, the Her2 level in assay [2] is 93.5% (inactive). In assay [6] (H69AR cells + 2 uM doxorubicin), the differential viability (reversal) is -4.93% (inactive). Besides, the values for the inhibition in assay [7] and in assay [8] were -3.01% (inactive) and -3.17% (inactive), respectively.
As for `Cc1cc(C(=O)COC(=O)C2COc3ccccc3O2)c(C)n1CC1CCCO1` (stereo not given), the viability was 82% in assay [1]; 82% (inactive) in assay [3]; 99.4% (inactive) in assay [4]; 94% (inactive) in assay [5]; 93.6% in assay [6] (setting [9]); 94% in assay [6] (setting [10]). Moreover, the Her2 level in assay [2] was 100% (inactive). Also, in assay [6] (H69AR cells + 2 uM doxorubicin), the differential viability (reversal) was 0.315% (inactive). Besides, the inhibition is -0.38% (inactive) in assay [7] and -4.5% (inactive) in assay [8].
For `CC(=O)Nc1c(O)nc(SCC(=O)Nc2nnc(CC(C)C)s2)[nH]c1=O`, the viability in assay [1] was 86.5%; in assay [3], 86.5% (inactive); in assay [4] it was 98.2% (inactive); in assay [5], 93.6% (inactive); in assay [6] (setting [9]), 102%; in assay [6] (setting [10]), 93.6%. In assay [2], the Her2 level is 99.5% (inactive). The differential viability (reversal) in assay [6] (H69AR cells + 2 uM doxorubicin) is -8.89% (inactive). Moreover, the inhibition in assay [7] is 3.2% (inactive); in assay [8], 22.4% (inactive).
In the case of `O=C(CSc1nc2ccccc2s1)N1CCN(C(=O)c2ccco2)CC1`, the viability is 86.5% in assay [1]; 86.5% (inactive) in assay [3]; 79.8% (inactive) in assay [4]; 104% (inactive) in assay [5]; 94.6% in assay [6] (setting [9]); 104% in assay [6] (setting [10]). Also, the Her2 level in assay [2] is 97% (inactive). Besides, the differential viability (reversal) in assay [6] (H69AR cells + 2 uM doxorubicin) was 9.76% (inactive). The inhibition in assay [7] was -3.82% (inactive); in assay [8], -5.17% (inactive).
In the case of `COc1ccc(OC)c(C2C(C#N)=C(N)Oc3cc(C)[nH]c(=O)c32)c1` (stereo not given), the viability in assay [1] is 92%; in assay [3], 92% (inactive); in assay [4], 83.8% (inactive); in assay [5], 99.5% (inactive); in assay [6] (setting [9]) it was 99%; in assay [6] (setting [10]), 99.5%. Moreover, in assay [2], the Her2 level is 84.5% (inactive). Also, the differential viability (reversal) in assay [6] (H69AR cells + 2 uM doxorubicin) is 0.505% (inactive). For the same compound, the inhibition is -3.87% (inactive) in assay [7] and 0.49% (inactive) in assay [8].
As for `Cn1c(SCc2nc3ccccc3c(=O)[nH]2)nnc1-c1ccco1`, the viability is 99.5% in assay [1]; 99.5% (inactive) in assay [3]; 97.5% (inactive) in assay [4]; 96% (inactive) in assay [5]; 90.4% in assay [6] (setting [9]); 96% in assay [6] (setting [10]). Also, the Her2 level in assay [2] was 81% (inactive). In assay [6] (H69AR cells + 2 uM doxorubicin), the differential viability (reversal) is 5.6% (inactive). The inhibition in assay [7] is -7.84% (inactive); in assay [8] it was 6.89% (inactive).
Regarding `Cc1cc(C)c2cc3c(ccn3C3OC[C@H](O)[C@H](O)[C@H]3O)cc2n1` (stereo not given in full), the viability in assay [1] was 95%; in assay [3] it was 95% (inactive); in assay [4], 90.2% (inactive); in assay [5], 97.4% (inactive); in assay [6] (setting [9]), 90.3%; in assay [6] (setting [10]), 97.4%. In addition, in assay [2], the Her2 level is 105% (inactive). Moreover, the differential viability (reversal) in assay [6] (H69AR cells + 2 uM doxorubicin) is 7.18% (inactive). Also, the inhibition in assay [7] was -1.92% (inactive); in assay [8] it was 1% (inactive).
Consider `O=c1c2cc(Cl)ccc2[nH]c(=S)n1Cc1ccco1`, for which the viability in assay [1] was 84.5%; in assay [3], 84.5% (inactive); in assay [4], 93.6% (inactive); in assay [5], 86.7% (inactive); in assay [6] (setting [9]) it was 88%; in assay [6] (setting [10]), 86.7%. For the same compound, the Her2 level in assay [2] is 81% (inactive). In addition, the differential viability (reversal) in assay [6] (H69AR cells + 2 uM doxorubicin) is -1.27% (inactive). In addition, the values for the inhibition in assay [7] and in assay [8] were -8.13% (inactive) and 10.2% (inactive), respectively.
Regarding `O=c1[nH]c2sc3c(c2c2nncn12)CCCC3`, the viability is 136% in assay [1]; 136% (inactive) in assay [3]; 76.4% (inactive) in assay [4]; 100% (inactive) in assay [5]; 92.7% in assay [6] (setting [9]); 100% in assay [6] (setting [10]). For the same compound, the Her2 level in assay [2] is 114% (inactive). In addition, in assay [6] (H69AR cells + 2 uM doxorubicin), the differential viability (reversal) was 7.53% (inactive). Besides, the inhibition was -6.16% (inactive) in assay [7] and 2.54% (inactive) in assay [8].
Turning to `O=S(=O)(NCCSc1ccccc1)c1cccs1`, the viability in assay [1] was 95%; in assay [3], 95% (inactive); in assay [4] it was 102% (inactive); in assay [5], 86.4% (inactive); in assay [6] (setting [9]), 74.6%; in assay [6] (setting [10]) it was 86.4%. Further, the Her2 level in assay [2] was 86% (inactive). In addition, the differential viability (reversal) in assay [6] (H69AR cells + 2 uM doxorubicin) is 11.9% (inactive). The inhibition in assay [7] is -6.49% (inactive); in assay [8] it was -5.5% (inactive).
Consider `Cc1oc(C(=O)O)cc1CSCc1cc(C(=O)O)c(C)o1`, for which the viability was 104% in assay [1]; 104% (inactive) in assay [3]; 92.9% (inactive) in assay [4]; 103% (inactive) in assay [5]; 102% in assay [6] (setting [9]); 103% in assay [6] (setting [10]). For the same compound, in assay [2], the Her2 level is 94.5% (inactive). Further, in assay [6] (H69AR cells + 2 uM doxorubicin), the differential viability (reversal) is 1.31% (inactive). Moreover, the results for the inhibition in assay [7] and in assay [8] were -3.51% (inactive) and -1.48% (inactive), respectively.
On to `CN1C2C=C3C(C#N)=C(N)C(C#N)(C#N)[C@@H](c4ccc(Cl)cc4)[C@@H]3C1CC2` (stereo not given in full), for which the viability was 95% in assay [1]; 95% (inactive) in assay [3]; 91.3% (inactive) in assay [4]; 68.9% (inactive) in assay [5]; 94.9% in assay [6] (setting [9]); 68.9% in assay [6] (setting [10]). Moreover, the Her2 level in assay [2] was 87% (inactive). In addition, the differential viability (reversal) in assay [6] (H69AR cells + 2 uM doxorubicin) is -26.1% (inactive). The inhibition is -5.73% (inactive) in assay [7] and -0.32% (inactive) in assay [8].
Regarding `c1ccc2c(c1)CNc1ccccc1C2`, the viability in assay [1] is 97.5%; in assay [3], 97.5% (inactive); in assay [4] it was 73.5% (inactive); in assay [5], 93.1% (inactive); in assay [6] (setting [9]) it was 98%; in assay [6] (setting [10]), 93.1%. Moreover, the Her2 level in assay [2] is 90.5% (inactive). Further, the differential viability (reversal) in assay [6] (H69AR cells + 2 uM doxorubicin) is -4.85% (inactive). Besides, the inhibition is -3.87% (inactive) in assay [7] and -3.71% (inactive) in assay [8].

The record behind these values is PubChem BioAssay.
